From ChEMBL document CHEMBL1155293 (Eur J Med Chem, 2009)
One block for each compound: values may come before it. Activity calls are given as the source filed them.

What was measured:
Mus musculus [1] = assay: Antinociceptive activity against capsaicin-induced neurogenic pain in Swiss mouse by reduction of paw licking response at 30 mg/kg, ip; format: functional; set-up: scale not given: the % may be the effect or the level left; conditions: route intraperitoneal
How it was run: (§1)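 Capsaicin dissolved in absolute ethanol (final ≤5%), injected intraplantarly. Test compound given i.p. at 10, 30 and 60 mg/kg, 30 min before capsaicin, in Tween 80 plus 0.9% NaCl. Time spent licking the injected paw was timed over 5 min. Data are mean ± SEM; ID50 from linear regression as geometric mean with 95% confidence limits. ANOVA with Newman–Keuls test.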

Mus musculus [2] = assay: Antinociceptive activity against glutamate-induced pain in Swiss mouse assessed as reduction in time spent on paw licking and biting at 30 mg/kg, ip; format: functional; set-up: scale not given: the % may be the effect or the level left; conditions: route intraperitoneal
How it was run: (§2)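 Dosing was i.p. at 10, 30 or 60 mg/kg, 30 min before intraplantar glutamate (30 µmol/paw) into the right hindpaw. Time spent licking or biting the injected paw was timed from 0 to 15 min. Mean ± SEM of six values; ID50 from linear regression as geometric mean with 95% confidence limits. ANOVA with Newman–Keuls test.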

Mus musculus [3] = assay: Antinociceptive activity in Swiss mouse by inhibition of acetic acid-induced abdominal constriction at 250 mg/kg, po after 20 mins; format: functional, Abdomen; set-up: scale not given: the % may be the effect or the level left
How it was run: (§3)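 Oral dosing of male Swiss mice (25–30 g) at 100, 250 and 500 mg/kg, 30 min before i.p. acetic acid (0.6%). Vehicle was Tween 80 in 0.9% NaCl. Abdominal constrictions with stretching were counted cumulatively for 20 min at 23 ± 2 °C. Inhibition is relative to vehicle controls; mean ± SEM of six values.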

Mus musculus [4] = assay: Antinociceptive activity against capsaicin-induced neurogenic pain in ip dosed Swiss mouse by reduction of paw licking response; format: functional; how it was run: as §1
[5] = Lipophilicity, log P of the compound; format: physicochemical; conditions: octanol/water
Mus musculus [6] = assay: Antinociceptive activity in Swiss mouse by inhibition of acetic acid-induced abdominal constriction at 100 mg/kg, po after 20 mins; format: functional, Abdomen; set-up: scale not given: the % may be the effect or the level left; how it was run: as §3
Mus musculus [7] = assay: Antinociceptive activity in ip dosed Swiss mouse by inhibition of formalin induced pain after 0 to 5 mins; format: functional; conditions: read-out: ID50 (the source's name)
How it was run: (§4)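 Swiss mice, 6–8 per group, housed at 22 ± 2 °C on a 12 h light/dark cycle. Compound given i.p. at 6, 10 or 30 mg/kg in Tween 80/0.9% NaCl vehicle (Tween ≤5%) before intraplantar formalin. Licking was scored for the first phase (0–5 min) and second phase (15–30 min). Mean ± SEM of six values; ID50 by linear regression with 95% confidence limits.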

Mus musculus [8] = assay: Antinociceptive activity against formalin-induced pain in Swiss mouse assessed as reduction of time spent in paw licking and biting at 30 mg/kg, ip after 0 to 5 mins; format: functional; set-up: scale not given: the % may be the effect or the level left; conditions: route intraperitoneal; how it was run: as §4
Mus musculus [9] = assay: Antinociceptive activity in Swiss mouse by inhibition of acetic acid-induced abdominal constriction at 10 mg/kg, ip after 20 mins; format: functional; conditions: Abdomen, route intraperitoneal
How it was run: (§5)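 Male Swiss mice (25–30 g) were pretreated i.p. 30 min before i.p. acetic acid (0.6%): 10 mg/kg for screening, or 3, 6 and 10 mg/kg for dose-response. Controls received vehicle (0.9% NaCl and Tween 80, 10 ml/kg i.p.). Abdominal constrictions plus stretching were counted cumulatively over 20 min at 23 ± 2 °C. Inhibition is relative to controls; ID50 by linear regression.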

Mus musculus [10] = assay: Antinociceptive activity against formalin-induced pain in ip dosed Swiss mouse assessed as reduction of time spent in paw licking; format: functional; conditions: for ED50: read-out: ID50 (the source's name); how it was run: as §4
Mus musculus [11] = assay: Antinociceptive activity against capsaicin-induced neurogenic pain in Swiss mouse by reduction of paw licking response at 60 mg/kg, ip; format: functional; set-up: scale not given: the % may be the effect or the level left; conditions: route intraperitoneal; how it was run: as §1
Mus musculus [12] = assay: Antinociceptive activity against formalin-induced pain in Swiss mouse assessed as reduction of time spent in paw licking and biting at 10 mg/kg, ip after 15 to 30 mins; format: functional; set-up: scale not given: the % may be the effect or the level left; conditions: route intraperitoneal; how it was run: as §4
Mus musculus [13] = assay: Antinociceptive activity in Swiss mouse assessed as reduction in response latency at 10 mg/kg, ip after 30 mins by hot plate method; format: functional, organism-based; set-up: dose 10 mg/kg
How it was run: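 Mice received saline, morphine 10 mg/kg s.c., or test compound 10 mg/kg i.p. 30 min before testing on a hot plate at 56 ± 1 °C. Latency to hindpaw licking, paw shaking or jumping was recorded. Mice with baseline latency above 20 s were excluded; cut-off was 30 s. Mean ± SEM of six values.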

Mus musculus [14] = assay: Antinociceptive activity against formalin-induced pain in Swiss mouse assessed as reduction of time spent in paw licking and biting at 30 mg/kg, ip after 15 to 30 mins; format: functional; set-up: scale not given: the % may be the effect or the level left; conditions: route intraperitoneal; how it was run: as §4
Mus musculus [15] = assay: Antinociceptive activity in ip dosed Swiss mouse by inhibition of formalin induced pain after 15 to 30 mins; format: functional; conditions: read-out: ID50 (the source's name); how it was run: as §4
Mus musculus [16] = assay: Antinociceptive activity in po dosed Swiss mouse by inhibition of acetic acid-induced abdominal constriction; format: functional; conditions: Abdomen, read-out: ID50 (the source's name); how it was run: as §3
Mus musculus [17] = assay: Antinociceptive activity in ip dosed Swiss mouse by inhibition of acetic acid-induced abdominal constriction after 20 mins; format: functional; conditions: Abdomen, read-out: ID50 (the source's name); how it was run: as §5
Mus musculus [18] = assay: Antinociceptive activity against formalin-induced pain in Swiss mouse assessed as reduction of time spent in paw licking and biting at 10 mg/kg, ip after 0 to 5 mins; format: functional; set-up: scale not given: the % may be the effect or the level left; conditions: route intraperitoneal; how it was run: as §4
Mus musculus [19] = assay: Antinociceptive activity against glutamate-induced pain in Swiss mouse assessed as reduction in time spent on paw licking and biting at 10 mg/kg, ip; format: functional; set-up: scale not given: the % may be the effect or the level left; conditions: route intraperitoneal; how it was run: as §2
Mus musculus [20] = assay: Antinociceptive activity against glutamate-induced pain in Swiss mouse assessed as reduction in time spent on paw licking and biting at 60 mg/kg, ip; format: functional; set-up: scale not given: the % may be the effect or the level left; conditions: route intraperitoneal; how it was run: as §2
Mus musculus [21] = assay: Antinociceptive activity in Swiss mouse by inhibition of acetic acid-induced abdominal constriction at 500 mg/kg, po after 20 mins; format: functional, Abdomen; set-up: scale not given: the % may be the effect or the level left; how it was run: as §3
Mus musculus [22] = assay: Antinociceptive activity against glutamate-induced pain in ip dosed Swiss mouse assessed as reduction in time spent on paw licking and biting; format: functional; how it was run: as §2
[23] = read-out: ID50 (the source's name)

logP [5]: 7.04
Compound: CCCCCCCCCCCCOC(=O)/C=C/c1ccc(O)c(O)c1
Activity (Mus musculus [1]): 36.9%
Activity (Mus musculus [2]): 46.3%
Activity (Mus musculus [3]): 32.4%
Activity (Mus musculus [4]): Dose-dependent effect
ED50 (Mus musculus [4]; [23]): 46.6 mg/kg
Activity (Mus musculus [6]): 22.2%
ED50 (Mus musculus [7]): 26.2 mg/kg
Activity (Mus musculus [8]): 56.2%
inhibition in vivo at 10 mg/kg (Mus musculus [9]): 78.8%
Activity (Mus musculus [10]): Dose-dependent effect
Activity (Mus musculus [11]): 58.6%
Activity (Mus musculus [12]): 34.4%
Activity (Mus musculus [13]): inactive
Activity (Mus musculus [14]): 56.8%
ED50 (Mus musculus [15]): 23.8 mg/kg
ED50 (Mus musculus [16]): ≥ 500 mg/kg
ED50 (Mus musculus [17]): 5.25 mg/kg
Activity (Mus musculus [18]): 20.7%
Activity (Mus musculus [19]): 25.6%
Activity (Mus musculus [20]): 65.2%
Activity (Mus musculus [21]): 45.7%
Activity (Mus musculus [22]): Dose-dependent effect
ED50 (Mus musculus [22]; [23]): 38.4 mg/kg

logP [5]: 3.36
Compound: O=C(/C=C/c1ccc(O)c(O)c1)OCCc1ccccc1 [CAFFEIC ACID PHENETHYL ESTER]
inhibition in vivo at 10 mg/kg (Mus musculus [9]): 27.5%

logP [5]: 2.68
Compound: CC(C)COC(=O)/C=C/c1ccc(O)c(O)c1
inhibition in vivo at 10 mg/kg (Mus musculus [9]): 52%

logP [5]: 3.21
Compound: CC(C)CCOC(=O)/C=C/c1ccc(O)c(O)c1
inhibition in vivo at 10 mg/kg (Mus musculus [9]): 75.8%

Compound: O=C(O)/C=C/c1ccc(O)c(O)c1 [CAFFEIC ACID]
inhibition in vivo at 10 mg/kg (Mus musculus [9]): 34.6%

logP [5]: 1.56
Compound: COC(=O)/C=C/c1ccc(O)c(O)c1 [METHYLCAFFEATE]
inhibition in vivo at 10 mg/kg (Mus musculus [9]): 54.5%

logP [5]: 2.3
Compound: CC(C)OC(=O)/C=C/c1ccc(O)c(O)c1
inhibition in vivo at 10 mg/kg (Mus musculus [9]): 31%

logP [5]: 5.02
Compound: CCCCCCCCOC(=O)/C=C/c1ccc(O)c(O)c1
inhibition in vivo at 10 mg/kg (Mus musculus [9]): 46.2%

logP [5]: 1.93
Compound: CCOC(=O)/C=C/c1ccc(O)c(O)c1 [ETHYL CAFFEATE]
inhibition in vivo at 10 mg/kg (Mus musculus [9]): 58.1%

logP [5]: 2.99
Compound: CCCCOC(=O)/C=C/c1ccc(O)c(O)c1 [BUTYL CAFFEATE]
inhibition in vivo at 10 mg/kg (Mus musculus [9]): 45%

logP [5]: 3.15
Compound: O=C(/C=C/c1ccc(O)c(O)c1)OCc1ccccc1 [BENZYL CAFFEATE]
inhibition in vivo at 10 mg/kg (Mus musculus [9]): 8.8%

logP [5]: 0.68
Compound: CC(=O)Oc1ccccc1C(=O)O [ASPIRIN]
inhibition in vivo at 10 mg/kg (Mus musculus [9]): 35%
ED50 (Mus musculus [10]): 123 µmol/kg
ED50 (Mus musculus [17]): 125 µmol/kg

logP [5]: 1.43
Compound: CC(=O)Nc1ccc(O)cc1 [ACETAMINOPHEN]
inhibition in vivo at 10 mg/kg (Mus musculus [9]): 38%
ED50 (Mus musculus [10]): 120 µmol/kg
ED50 (Mus musculus [17]): 133 µmol/kg
